pEC50, pIC50: −log10 of the molar value. Calls of active or inactive are those of the source. No cut-off for these calls is given here.
Experiments:
[1] = target: Replicase polyprotein 1ab (Severe acute respiratory syndrome coronavirus 2, UniProt P0DTD1); assay: Inhibition of N-terminal His6-tagged SARS-CoV2 Wuhan-Hu-1 3C-like protease […] expressed in Escherichia coli BL21 (DE3) cells using FAM-SAVLQ/SG-QXL520 as substrate by FRET enzyme assay
Outline: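 Enzyme was full-length codon-optimized N-terminal His6 protease from pET-28a. It was preincubated with serial inhibitor dilutions, or DMSO, for 1 h at 37°C in 20 mM HEPES pH 8 with 200 mM NaCl, 0.4 mM EDTA, 60% glycerol and 6 mM DTT. FAM-SAVLQ/SG-QXL520 was then added and fluorescence (ex 480/em 520 nm) read after 1 h. Readings were background-subtracted. IC50 came from a variable-slope fit, mean ± SD of ≥3 replicates.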

[2] = Cytotoxicity against african green monkey Vero E6 cells; type: toxicity, cell-based, Vero C1008; settings: chlorocebus sabaeus
[3] = Inhibition of MERS-CoV 3C-like protease incubated for 30 mins by FRET enzyme assay; set-up: species or system Middle East respiratory syndrome-related coronavirus
SARS-CoV-2 [4] = assay: Antiviral activity against N-terminal His6-tagged SARS-CoV-2 3C-like protease […] HEK293T cells measured after 24 hrs by cell based replicon assay; type: functional, organism-based; settings: Severe acute respiratory syndrome coronavirus 2
SARS-CoV-2 [5] = assay: Antiviral activity against SARS-CoV-2 3C-like measured after 24 hrs; type: functional, organism-based; settings: Severe acute respiratory syndrome coronavirus 2, 24 h
[6] = Safety index, ratio of CC50 for cytotoxicity against Vero E6 cells to EC50 for antiviral activity against SARS-CoV-2 Wuhan-Hu-1; type: toxicity, cell-based, Vero C1008; settings: monkey, read-out: Ratio CC50/EC50

CC(C)C[C@H](NC(=O)OC1CC2(CCN(C(=O)Cc3ccccc3)CC2)C1)C(=O)N[C@H](C=O)C[C@H]1CCNC1=O
pIC50 [1]: 6.46
CC50 [2]: > 100 µM
pIC50 [3]: 6.15

CC(C)C[C@H](NC(=O)OC1CC2(C1)CN(C(=O)OC(C)(C)C)C2)C(=O)N[C@H](C=O)C[C@H]1CCNC1=O
pIC50 [1]: 5.48
CC50 [2]: > 100 µM
pIC50 [3]: 5.82

CC(C)C[C@H](NC(=O)OCC1CN(C(=O)OC(C)(C)C)C1)C(=O)N[C@@H](C[C@H]1CCNC1=O)C(=O)C(O)S(=O)(=O)O (stereo partly specified)
Activity (SARS-CoV-2 [4]): Active
CC50 [2]: > 100 µM
pEC50 (SARS-CoV-2 [5]): 6.37

CC(C)C[C@H](NC(=O)OC1CC2(CCN(C(=O)C(C)C)CC2)C1)C(=O)N[C@@H](C[C@H]1CCNC1=O)C(=O)C(O)S(=O)(=O)O (stereo partly specified)
CC50 [2]: > 100 µM

CC(C)C[C@H](NC(=O)OC1CC2(CCN(C(=O)OC(C)(C)C)C2)C1)C(=O)N[C@H](C=O)C[C@H]1CCNC1=O (stereo partly specified)
CC50 [2]: > 100 µM
pIC50 [3]: 6.15

CC(C)C[C@H](NC(=O)OC1CC2(C1)CN(C(=O)Cc1ccccc1)C2)C(=O)N[C@H](C=O)C[C@H]1CCNC1=O
pIC50 [1]: 6.59
CC50 [2]: > 100 µM
pIC50 [3]: 6.68

CC(C)C[C@H](NC(=O)OCC1CN(S(C)(=O)=O)C1)C(=O)N[C@@H](C[C@H]1CCNC1=O)C(=O)C(O)S(=O)(=O)O (stereo partly specified)
CC50 [2]: > 100 µM

CC(C)C[C@H](NC(=O)OCC1CN(C(=O)Cc2ccccc2)C1)C(=O)N[C@H](C=O)C[C@H]1CCNC1=O
pIC50 [1]: 6.08
CC50 [2]: > 100 µM
pIC50 [3]: 6.55

CC(C)C[C@H](NC(=O)OC1CC2(C1)CN(S(C)(=O)=O)C2)C(=O)N[C@H](C=O)C[C@H]1CCNC1=O
pIC50 [1]: 6.17
CC50 [2]: > 100 µM
pIC50 [3]: 6.66

CC(C)C[C@H](NC(=O)OCC1CN(C(=O)C2CC3CCC2C3)C1)C(=O)N[C@H](C=O)C[C@H]1CCNC1=O (stereo partly specified)
pIC50 [1]: 6.28
CC50 [2]: > 100 µM
pIC50 [3]: 6.72

CC(C)C[C@H](NC(=O)OC1CCC2(C1)CN(C(=O)OC(C)(C)C)C2)C(=O)N[C@H](C=O)C[C@H]1CCNC1=O (stereo partly specified)
pIC50 [1]: 5.90
CC50 [2]: > 100 µM
pIC50 [3]: 6.00

CC(C)C[C@H](NC(=O)OC1CC2(CCN(C#N)CC2)C1)C(=O)N[C@@H](C[C@H]1CCNC1=O)C(=O)C(O)S(=O)(=O)O (stereo partly specified)
CC50 [2]: > 100 µM

CC(C)C[C@H](NC(=O)OC1CC2(CCN(C(=O)OC(C)(C)C)CC2)C1)C(=O)N[C@H](C=O)C[C@H]1CCNC1=O
pIC50 [1]: 6.44
Activity (SARS-CoV-2 [4]): Active
selectivity ratio [6]: 1250
CC50 [2]: > 100 µM
pIC50 [3]: 5.92
pEC50 (SARS-CoV-2 [5]): 7.05

CC(C)C[C@H](NC(=O)OC1(C)CN(C(=O)OC(C)(C)C)C1)C(=O)N[C@H](C=O)C[C@H]1CCNC1=O
pIC50 [1]: 5.44
CC50 [2]: > 100 µM
pIC50 [3]: 5.46

CC(C)C[C@H](NC(=O)OC1CCC2(C1)CN(C(=O)OC(C)(C)C)C2)C(=O)N[C@@H](C[C@H]1CCNC1=O)C(=O)C(O)S(=O)(=O)O (stereo partly specified)
CC50 [2]: > 100 µM

[2H]C([2H])(OC(=O)N[C@@H](CC(C)C)C(=O)N[C@@H](C[C@H]1CCNC1=O)C(=O)C(O)S(=O)(=O)[O-])C1CN(C(=O)OC(C)(C)C)C1.[Na+] (stereo partly specified)
CC50 [2]: > 100 µM

CC(C)C[C@H](NC(=O)OC1CC2(C1)CN(C(=O)C(C)C)C2)C(=O)N[C@@H](C[C@H]1CCNC1=O)C(=O)C(O)S(=O)(=O)O (stereo partly specified)
CC50 [2]: > 100 µM

CC(C)C[C@H](NC(=O)OC1CC2(CCN(S(C)(=O)=O)CC2)C1)C(=O)N[C@H](C=O)C[C@H]1CCNC1=O
pIC50 [1]: 6.62
CC50 [2]: > 100 µM
pIC50 [3]: 6.43

CC(C)C[C@H](NC(=O)OC1CC2(CCN(C(=O)C(C)C)CC2)C1)C(=O)N[C@H](C=O)C[C@H]1CCNC1=O
pIC50 [1]: 6.42
CC50 [2]: > 100 µM
pIC50 [3]: 6.19

CC(C)C[C@H](NC(=O)OCC1CN(C(=O)OC(C)(C)C)C1)C(=O)N[C@H](C=O)C[C@H]1CCNC1=O
pIC50 [1]: 6.39
Activity (SARS-CoV-2 [4]): Active
CC50 [2]: > 100 µM
pIC50 [3]: 6.31
pEC50 (SARS-CoV-2 [5]): 6.42

CC(C)C[C@H](NC(=O)OC1CC2(CCN(C(=O)Cc3ccccc3)CC2)C1)C(=O)N[C@@H](C[C@H]1CCNC1=O)C(=O)C(O)S(=O)(=O)O (stereo partly specified)
CC50 [2]: > 100 µM

CC(C)C[C@H](NC(=O)OC1CC2(CCN(C(=O)OC(C)(C)C)C2)C1)C(=O)N[C@@H](C[C@H]1CCNC1=O)C(=O)C(O)S(=O)(=O)O (stereo partly specified)
CC50 [2]: > 100 µM

CC(C)C[C@H](NC(=O)OCC1CN(C(=O)Cc2ccccc2)C1)C(=O)N[C@@H](C[C@H]1CCNC1=O)C(=O)C(O)S(=O)(=O)O (stereo partly specified)
CC50 [2]: > 100 µM

CC(C)C[C@H](NC(=O)OC1CN(C(=O)OC(C)(C)C)C1)C(=O)N[C@H](C=O)C[C@H]1CCNC1=O
pIC50 [1]: 5.60
CC50 [2]: > 100 µM
pIC50 [3]: 5.78

[2H]C([2H])(OC(=O)N[C@@H](CC(C)C)C(=O)N[C@H](C=O)C[C@H]1CCNC1=O)C1CN(C(=O)OC(C)(C)C)C1
pIC50 [1]: 6.48
CC50 [2]: > 100 µM
pIC50 [3]: 6.46

CC(C)C[C@H](NC(=O)OCC1CN(C(=O)C2CC3CCC2C3)C1)C(=O)N[C@@H](C[C@H]1CCNC1=O)C(=O)C(O)S(=O)(=O)O (stereo partly specified)
CC50 [2]: > 100 µM

CC(C)C[C@H](NC(=O)OC1CC2(C1)CN(S(C)(=O)=O)C2)C(=O)N[C@@H](C[C@H]1CCNC1=O)C(=O)C(O)S(=O)(=O)O (stereo partly specified)
CC50 [2]: > 100 µM

CC(C)C[C@H](NC(=O)OC1CN(C(=O)OC(C)(C)C)C1)C(=O)N[C@@H](C[C@H]1CCNC1=O)C(=O)C(O)S(=O)(=O)O (stereo partly specified)
CC50 [2]: > 100 µM

CC(C)C[C@H](NC(=O)OC1CC2(CCN(S(C)(=O)=O)CC2)C1)C(=O)N[C@@H](C[C@H]1CCNC1=O)C(=O)C(O)S(=O)(=O)O (stereo partly specified)
CC50 [2]: > 100 µM

CC(C)C[C@H](NC(=O)OC1(C)CN(C(=O)OC(C)(C)C)C1)C(=O)N[C@@H](C[C@H]1CCNC1=O)C(=O)C(O)S(=O)(=O)O (stereo partly specified)
CC50 [2]: > 100 µM

CC(C)C[C@H](NC(=O)OC1CC2(CCN(C#N)CC2)C1)C(=O)N[C@H](C=O)C[C@H]1CCNC1=O
pIC50 [1]: 6.49
CC50 [2]: > 100 µM
pIC50 [3]: 6.25

CC(C)C[C@H](NC(=O)OC1CC2(C1)CN(C(=O)OC(C)(C)C)C2)C(=O)N[C@@H](C[C@H]1CCNC1=O)C(=O)C(O)S(=O)(=O)O (stereo partly specified)
CC50 [2]: > 100 µM

CC(C)C[C@H](NC(=O)OC1CC2(C1)CN(C(=O)C(C)C)C2)C(=O)N[C@H](C=O)C[C@H]1CCNC1=O
pIC50 [1]: 5.94
CC50 [2]: > 100 µM
pIC50 [3]: 6.46

CC(C)C[C@H](NC(=O)OC1CC2(C1)CN(C(=O)Cc1ccccc1)C2)C(=O)N[C@@H](C[C@H]1CCNC1=O)C(=O)C(O)S(=O)(=O)O (stereo partly specified)
CC50 [2]: > 100 µM

CC(C)C[C@H](NC(=O)OC1CC2(CCN(C(=O)OC(C)(C)C)CC2)C1)C(=O)N[C@@H](C[C@H]1CCNC1=O)C(=O)C(O)S(=O)(=O)O (stereo partly specified)
Activity (SARS-CoV-2 [4]): Active
selectivity ratio [6]: 1250
CC50 [2]: > 100 µM
pEC50 (SARS-CoV-2 [5]): 7.10

CC(C)C[C@H](NC(=O)OCC1CN(S(C)(=O)=O)C1)C(=O)N[C@H](C=O)C[C@H]1CCNC1=O
pIC50 [1]: 5.31
CC50 [2]: > 100 µM
pIC50 [3]: 5.85
